Data taken from ChEMBL document CHEMBL4138139, “Discovery of VU6005649, a CNS Penetrant mGlu7/8 Receptor PAM Derived from a Series of Pyrazolo[1,5-a]pyrimidines” (ACS Med Chem Lett, 2017).

Experiments:
[1] = target: Histamine H1 receptor (Homo sapiens) (UniProt P35367); test: Displacement of [3H] pyrilamine from recombinant human H1 receptor expressed in CHOK1 cell membranes at 10 uM after 180 mins by scintillation counting method relative to control
Method in brief: (§1)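 Single-concentration screen at 10 μM within a commercial lead-profiling panel of 68 GPCRs, ion channels and transporters. Activity read as percent inhibition of specific radioligand binding to each target.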

[2] = target: T1, Glutamate NMDA receptor (Rattus norvegicus) (UniProt P35439+Q00959+Q00960+Q00961+Q62645+Q8VHN2+Q9R1M7); test: Displacement of [3H]-MDL-105519 from glutamate NMDA receptor glycine binding site in Wistar rat cerebral cortical membrane at 10 uM after 30 mins by scintillation counting method relative to control; method in brief: as §1
Oryctolagus cuniculus = species on record: Oryctolagus cuniculus; test: Inhibition of rabbit P2X receptor at 10 uM relative to control; method in brief: as §1
[3] = target: Metabotropic glutamate receptor 6 (Homo sapiens, UniProt O15303); test: Positive allosteric modulation of human mGlu6 receptor expressed in HEK cells assessed as increase in glutamate-induced calcium flux incubated for 142 secs followed by glutamate addition measured after 120 secs by Fluo4-AM dye based fluorescence assay; format: functional, cell-based
[4] = target: T1, Glutamate NMDA receptor (Rattus norvegicus); test: Displacement of [3H] TCP from glutamate NMDA receptor phencyclidine binding site in Wistar rat cerebral cortical membrane at 10 uM after 45 mins by scintillation counting method relative to control
Method in brief: (§2)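 Single-concentration screen at 10 μM in an outsourced profiling panel of 68 GPCRs, ion channels and transporters. Activity read out as percent inhibition of specific radioligand binding.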

Substance-P receptor = Substance-P receptor (Homo sapiens, UniProt P25103); test: Displacement of [3H] substance P from recombinant human NK1 receptor expressed in CHO cells after 90 mins by scintillation counting method; format: cell-based
[5] = target: T2, Metabotropic glutamate receptor 1 (Rattus norvegicus, UniProt P23385); test: Positive allosteric modulation of rat mGlu1 receptor expressed in HEK cells assessed as increase in glutamate-induced calcium flux incubated for 142 secs followed by glutamate addition measured after 120 secs by Fluo4-AM dye based fluorescence assay; format: functional, cell-based
hERG (KCNH2) = hERG (KCNH2) (Homo sapiens, UniProt Q12809); test: Displacement of [3H] astemizole from full length human recombinant ERG receptor expressed in HEK293 cell membranes at 10 uM after 60 mins by scintillation counting method relative to control; details: HEK293 cell membranes that express recombinant human ERG, probe [3H] astemizole
[6] = target: Metabotropic glutamate receptor 3 (Rattus norvegicus, UniProt P31422); test: Positive allosteric modulation of rat mGlu3 receptor expressed in HEK cells assessed as increase in glutamate-induced calcium flux incubated for 142 secs followed by glutamate addition measured after 120 secs by Fluo4-AM dye based fluorescence assay; format: functional, cell-based
Rattus norvegicus [7] = species on record: Rattus norvegicus; test: Displacement of [3H]-flunitrazepam from Wistar rat brain central GABA-A receptor at 10 uM measured after 60 mins by scintillation counting method relative to control; method in brief: as §1
[8] = target: Neuropeptide Y receptor type 1 (Homo sapiens) (UniProt P25929); test: Displacement of [125I] Peptide YY from Y1 receptor in human SK-N-MC cell membrane at 10 uM after 60 mins by scintillation counting method relative to control; format: cell membranes; method in brief: as §2
[9] = target: Cysteinyl leukotriene receptor 1 (Homo sapiens) (UniProt Q9Y271); test: Displacement of [3H] LTD4 from recombinant human CysLT1 receptor expressed in CHOK1 cell membranes at 10 uM after 30 mins by scintillation counting method relative to control; method in brief: as §2
[10] = target: T2, Metabotropic glutamate receptor 1; test: Negative allosteric modulation of rat mGlu1 receptor expressed in HEK cells assessed as decrease in glutamate-induced thallium flux incubated for 142 secs followed by glutamate addition measured after 120 secs by Fluo4-AM dye based fluorescence assay; format: functional, cell-based
[11] = target: Metabotropic glutamate receptor 2 (Rattus norvegicus, UniProt P31421); test: Negative allosteric modulation of rat mGlu2 receptor expressed in HEK cells assessed as decrease in glutamate-induced thallium flux incubated for 142 secs followed by glutamate addition measured after 120 secs by Fluo4-AM dye based fluorescence assay; format: functional, cell-based
Rattus norvegicus [12] = species on record: Rattus norvegicus; test: Inhibition of rat kainate glutamate receptor at 10 uM relative to control; method in brief: as §1
[13] = target: Metabotropic glutamate receptor 5 (Rattus norvegicus, UniProt P31424); test: Positive allosteric modulation of rat mGlu5 receptor expressed in HEK cells assessed as increase in glutamate-induced calcium flux incubated for 142 secs followed by glutamate addition measured after 120 secs by Fluo4-AM dye based fluorescence assay; format: functional, cell-based
[14] = target: Sodium-dependent noradrenaline transporter (Homo sapiens) (UniProt P23975); test: Displacement of [125I] RTI-55 from full length human recombinant NET expressed in MDCK cell membranes at 10 uM after 180 mins by scintillation counting method relative to control; method in brief: as §2
[15] = target: 5-hydroxytryptamine receptor 3A (Homo sapiens) (UniProt P46098); test: Displacement of [3H] GR-65630 from full length human recombinant 5-HT3 receptor expressed in HEK293 cell membranes at 10 uM after 60 mins by scintillation counting method relative to control; method in brief: as §2
[16] = target: Histamine H3 receptor (Homo sapiens) (UniProt Q9Y5N1); test: Displacement of [3H] N-alpha-methylhistamine from recombinant human H3 receptor expressed in CHOK1 cell membranes at 10 uM after 120 mins by scintillation counting method relative to control; method in brief: as §2
[17] = target: Alpha-2A adrenergic receptor (Homo sapiens) (UniProt P08913); test: Displacement of [3H]rauwolscine from full length human recombinant alpha2a receptor expressed in CHOK1 cells at 10 uM after 60 mins by scintillation counting method relative to control; format: cell-based; method in brief: as §1
[18] = target: Beta-2 adrenergic receptor (Homo sapiens) (UniProt P07550); test: Displacement of [3H] CGP-12177 from recombinant human beta2 receptor expressed in CHO cell membranes co-expressing human NBR1 at 10 uM after 60 mins by scintillation counting method relative to control; method in brief: as §2
[19] = Brain to plasma partition coefficient, Kp of the compound in C57BL/6 mouse at 10 mg/kg, ip measured after 60 mins by LC-MS/MS analysis; format: ADME, organism-based; details: brain and plasma
Method in brief: (§3)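 Mice given 10 mg/kg IP; time course out to 6 h with nonserial sampling of plasma and brain at each time point; Kp from brain/plasma levels.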

[20] = target: Muscarinic acetylcholine receptor M1 (Homo sapiens) (UniProt P11229); test: Displacement of [3H] N-methylscopolamine from recombinant human M1 receptor expressed in CHOK1 cell membranes at 10 uM after 120 mins by scintillation counting method relative to control; method in brief: as §2
[21] = Brain to plasma partition coefficient, Kp of the compound in C57BL/6 mouse at 10 mg/kg, ip measured after 360 mins by LC-MS/MS analysis; format: ADME, organism-based; details: brain and plasma; method in brief: as §3
[22] = target: Alpha-1D adrenergic receptor (Homo sapiens) (UniProt P25100); test: Displacement of [3H] prazosin from recombinant human alpha1d receptor expressed in HEK293 cell membranes at 10 uM measured after 60 mins by scintillation counting method relative to control; method in brief: as §2
Rattus norvegicus [23] = species on record: Rattus norvegicus; test: Displacement of [3H] Rolipram from PDE4 receptor rolipram binding site in Wistar rat brain membranes at 10 uM after 60 mins by scintillation counting method relative to control; format: cell membranes; details: Membrane; method in brief: as §2

Chain of Substance-P receptor (P25103 whole entry): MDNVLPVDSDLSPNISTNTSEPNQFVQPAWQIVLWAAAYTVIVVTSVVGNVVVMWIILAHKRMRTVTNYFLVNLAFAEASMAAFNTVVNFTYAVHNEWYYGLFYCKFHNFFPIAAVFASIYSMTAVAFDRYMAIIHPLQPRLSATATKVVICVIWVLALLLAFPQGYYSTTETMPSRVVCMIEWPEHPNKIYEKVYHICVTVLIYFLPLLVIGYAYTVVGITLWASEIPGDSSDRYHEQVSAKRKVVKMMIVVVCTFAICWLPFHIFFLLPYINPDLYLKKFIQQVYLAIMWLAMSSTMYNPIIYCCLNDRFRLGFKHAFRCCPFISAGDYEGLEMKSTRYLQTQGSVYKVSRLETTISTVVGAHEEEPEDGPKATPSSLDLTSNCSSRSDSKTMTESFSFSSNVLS
T2 sequence (P23385 whole entry): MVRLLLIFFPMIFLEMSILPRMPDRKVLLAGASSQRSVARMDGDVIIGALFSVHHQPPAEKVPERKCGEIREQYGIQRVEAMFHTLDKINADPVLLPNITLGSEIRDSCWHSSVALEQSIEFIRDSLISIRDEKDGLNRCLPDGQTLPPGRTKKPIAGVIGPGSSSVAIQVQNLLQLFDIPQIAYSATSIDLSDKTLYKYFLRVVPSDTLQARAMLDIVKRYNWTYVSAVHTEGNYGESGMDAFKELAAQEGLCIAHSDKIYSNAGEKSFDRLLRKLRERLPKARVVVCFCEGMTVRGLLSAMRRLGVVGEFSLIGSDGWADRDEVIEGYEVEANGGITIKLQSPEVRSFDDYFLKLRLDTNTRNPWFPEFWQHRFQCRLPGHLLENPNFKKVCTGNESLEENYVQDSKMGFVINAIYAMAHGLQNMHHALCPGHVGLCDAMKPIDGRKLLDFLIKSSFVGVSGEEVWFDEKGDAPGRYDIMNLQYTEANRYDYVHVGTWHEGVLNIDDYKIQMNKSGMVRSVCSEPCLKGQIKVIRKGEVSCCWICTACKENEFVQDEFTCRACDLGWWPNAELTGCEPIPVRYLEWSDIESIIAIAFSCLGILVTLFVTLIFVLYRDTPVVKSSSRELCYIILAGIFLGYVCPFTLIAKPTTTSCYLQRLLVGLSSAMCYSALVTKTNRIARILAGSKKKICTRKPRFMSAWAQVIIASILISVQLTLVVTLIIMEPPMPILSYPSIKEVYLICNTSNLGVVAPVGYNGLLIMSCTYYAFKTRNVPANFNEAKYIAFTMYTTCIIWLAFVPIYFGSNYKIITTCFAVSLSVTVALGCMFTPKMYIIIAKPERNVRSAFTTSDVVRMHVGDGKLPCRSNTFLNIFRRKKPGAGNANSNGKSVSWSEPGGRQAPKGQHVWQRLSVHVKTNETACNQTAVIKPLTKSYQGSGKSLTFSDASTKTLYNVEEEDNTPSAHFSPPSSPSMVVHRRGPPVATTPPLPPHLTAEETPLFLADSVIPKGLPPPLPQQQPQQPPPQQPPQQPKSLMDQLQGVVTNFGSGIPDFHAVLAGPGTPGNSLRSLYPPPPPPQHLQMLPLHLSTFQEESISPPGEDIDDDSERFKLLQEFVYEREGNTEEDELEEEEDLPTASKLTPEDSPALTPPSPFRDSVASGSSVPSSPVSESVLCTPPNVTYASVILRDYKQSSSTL
Chain of Muscarinic acetylcholine receptor M1 (Homo sapiens) (P11229 whole entry): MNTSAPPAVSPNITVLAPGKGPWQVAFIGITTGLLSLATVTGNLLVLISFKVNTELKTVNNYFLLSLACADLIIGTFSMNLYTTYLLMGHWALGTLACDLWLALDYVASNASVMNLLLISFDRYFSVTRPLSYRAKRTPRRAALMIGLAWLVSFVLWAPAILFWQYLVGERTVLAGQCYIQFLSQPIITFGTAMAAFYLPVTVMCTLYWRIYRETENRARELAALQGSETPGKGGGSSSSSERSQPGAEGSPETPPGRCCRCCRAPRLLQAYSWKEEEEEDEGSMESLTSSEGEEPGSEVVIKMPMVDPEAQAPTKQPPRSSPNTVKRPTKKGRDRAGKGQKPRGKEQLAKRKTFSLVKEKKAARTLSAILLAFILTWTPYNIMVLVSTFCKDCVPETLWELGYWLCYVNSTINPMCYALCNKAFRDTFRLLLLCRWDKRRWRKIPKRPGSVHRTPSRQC
Chain of Alpha-1D adrenergic receptor (Homo sapiens) (P25100 whole entry): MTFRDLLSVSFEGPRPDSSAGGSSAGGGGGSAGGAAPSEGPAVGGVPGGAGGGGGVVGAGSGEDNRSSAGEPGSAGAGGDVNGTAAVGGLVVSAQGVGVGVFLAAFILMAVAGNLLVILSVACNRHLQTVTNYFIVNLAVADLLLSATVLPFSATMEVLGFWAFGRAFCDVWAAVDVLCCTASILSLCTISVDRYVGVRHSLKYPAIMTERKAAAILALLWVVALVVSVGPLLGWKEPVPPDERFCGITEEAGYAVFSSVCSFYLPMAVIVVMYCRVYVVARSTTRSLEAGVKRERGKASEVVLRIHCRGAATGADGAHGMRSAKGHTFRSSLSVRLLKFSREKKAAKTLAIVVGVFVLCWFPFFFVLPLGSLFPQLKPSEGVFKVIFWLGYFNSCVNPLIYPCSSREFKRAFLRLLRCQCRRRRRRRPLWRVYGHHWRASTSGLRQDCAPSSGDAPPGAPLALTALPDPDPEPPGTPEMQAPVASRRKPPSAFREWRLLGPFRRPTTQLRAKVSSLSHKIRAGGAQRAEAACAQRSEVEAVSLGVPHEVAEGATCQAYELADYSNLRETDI
Chain of Histamine H3 receptor (Homo sapiens) (Q9Y5N1 whole entry): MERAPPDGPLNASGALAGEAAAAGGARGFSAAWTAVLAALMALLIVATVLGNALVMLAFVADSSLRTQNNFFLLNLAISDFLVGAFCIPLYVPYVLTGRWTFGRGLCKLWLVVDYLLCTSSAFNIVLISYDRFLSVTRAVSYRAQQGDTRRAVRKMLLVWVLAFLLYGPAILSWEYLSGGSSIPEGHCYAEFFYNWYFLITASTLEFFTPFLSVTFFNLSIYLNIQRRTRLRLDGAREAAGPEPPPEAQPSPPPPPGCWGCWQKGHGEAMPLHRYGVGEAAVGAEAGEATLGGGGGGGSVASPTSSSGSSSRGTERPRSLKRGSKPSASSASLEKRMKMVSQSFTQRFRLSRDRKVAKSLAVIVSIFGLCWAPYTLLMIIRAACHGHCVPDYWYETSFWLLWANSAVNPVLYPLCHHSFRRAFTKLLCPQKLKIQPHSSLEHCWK
Chain of 5-hydroxytryptamine receptor 3A (Homo sapiens) (P46098 whole entry): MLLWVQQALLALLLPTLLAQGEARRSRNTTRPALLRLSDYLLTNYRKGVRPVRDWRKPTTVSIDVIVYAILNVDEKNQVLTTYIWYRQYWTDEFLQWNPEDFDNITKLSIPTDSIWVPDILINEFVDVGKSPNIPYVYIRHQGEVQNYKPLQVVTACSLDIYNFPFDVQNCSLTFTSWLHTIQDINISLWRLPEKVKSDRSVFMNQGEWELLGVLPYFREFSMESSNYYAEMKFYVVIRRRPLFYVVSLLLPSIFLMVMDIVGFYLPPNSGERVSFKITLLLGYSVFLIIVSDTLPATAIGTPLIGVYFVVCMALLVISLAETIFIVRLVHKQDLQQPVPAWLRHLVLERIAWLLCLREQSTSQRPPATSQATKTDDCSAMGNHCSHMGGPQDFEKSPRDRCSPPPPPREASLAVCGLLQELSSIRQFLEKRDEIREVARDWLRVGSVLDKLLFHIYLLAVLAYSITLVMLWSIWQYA
Chain of hERG (KCNH2) (Q12809 whole entry): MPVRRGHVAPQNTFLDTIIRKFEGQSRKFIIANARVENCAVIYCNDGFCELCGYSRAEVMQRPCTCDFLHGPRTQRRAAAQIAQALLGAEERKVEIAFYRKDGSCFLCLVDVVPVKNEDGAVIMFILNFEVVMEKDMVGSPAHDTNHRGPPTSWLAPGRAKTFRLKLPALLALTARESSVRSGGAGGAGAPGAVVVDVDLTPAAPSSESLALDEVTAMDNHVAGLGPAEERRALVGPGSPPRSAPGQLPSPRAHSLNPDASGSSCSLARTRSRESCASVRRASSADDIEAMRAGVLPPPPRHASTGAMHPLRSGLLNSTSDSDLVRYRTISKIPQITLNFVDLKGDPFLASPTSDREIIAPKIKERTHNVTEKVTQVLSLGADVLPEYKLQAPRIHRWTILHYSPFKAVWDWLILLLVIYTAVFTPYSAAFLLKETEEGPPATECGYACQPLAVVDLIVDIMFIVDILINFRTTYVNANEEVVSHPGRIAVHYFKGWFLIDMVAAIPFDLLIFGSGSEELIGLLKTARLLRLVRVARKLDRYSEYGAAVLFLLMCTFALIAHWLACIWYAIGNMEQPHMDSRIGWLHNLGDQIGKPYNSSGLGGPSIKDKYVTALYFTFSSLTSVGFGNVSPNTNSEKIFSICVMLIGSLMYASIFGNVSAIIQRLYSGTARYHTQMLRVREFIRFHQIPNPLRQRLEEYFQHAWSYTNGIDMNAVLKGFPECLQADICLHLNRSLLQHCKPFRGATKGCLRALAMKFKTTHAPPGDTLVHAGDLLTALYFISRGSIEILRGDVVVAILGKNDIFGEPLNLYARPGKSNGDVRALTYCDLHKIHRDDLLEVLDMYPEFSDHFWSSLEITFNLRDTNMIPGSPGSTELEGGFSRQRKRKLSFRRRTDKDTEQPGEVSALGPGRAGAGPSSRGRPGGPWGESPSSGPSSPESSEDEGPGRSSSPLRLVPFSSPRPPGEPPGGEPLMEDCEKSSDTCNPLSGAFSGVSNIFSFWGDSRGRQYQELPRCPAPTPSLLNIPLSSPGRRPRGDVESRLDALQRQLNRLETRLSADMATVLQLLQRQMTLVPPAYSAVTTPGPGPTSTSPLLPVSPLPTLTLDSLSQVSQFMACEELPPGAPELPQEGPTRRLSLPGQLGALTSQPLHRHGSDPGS

For `COc1ccc(-c2c(C)nn3c(C(F)(F)F)cc(C)nc23)c(F)c1F`, the inhibition [1] was less than 50%, the inhibition [2] was less than 50% and the inhibition (Oryctolagus cuniculus) was less than 50%. For the same compound, the EC50 [3] was greater than 10 µM, the inhibition [4] was less than 50% and the IC50 (Substance-P receptor) was 3.4 µM. It also gave a Ki (Substance-P receptor) of 0.65 µM, an EC50 [5] greater than 10 µM and an inhibition at 1 h, 10 µM (hERG (KCNH2)) of less than 50%. For the same compound, the EC50 [6] was greater than 10 µM, the inhibition (Rattus norvegicus [7]) was less than 50% and the inhibition [8] was less than 50%. It also gave an inhibition [9] of less than 50%, an IC50 [10] greater than 10 µM and an IC50 [11] greater than 10 µM. It also gave an inhibition (Rattus norvegicus [12]) of less than 50%, an EC50 [13] greater than 10 µM and an inhibition [14] of less than 50%. For the same compound, the inhibition [15] was less than 50%, the inhibition [16] was less than 50% and the inhibition [17] was less than 50%. For the same compound, the inhibition [18] was less than 50%, the Kp at 1 h [19] was 2.1 and the inhibition [20] was less than 50%. The Kp at 6 h [21] was 1.1, the inhibition [22] was less than 50% and the inhibition (Rattus norvegicus [23]) was less than 50%.
